# Assays:
# [1] = test system: Trypanosoma brucei gambiense; assay: Anti-trypanosomal activity against Trypanosoma brucei gambiense Feo bloodstream forms assessed as inhibition of parasite growth rate at 10 ug/mL after 72 hrs by resazurin assay; type: functional; conditions: read-out: GI
# Summary of the method: (§1)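 Fixed-concentration screen of bloodstream-form Feo parasites, 10⁴ cells per well, cultured in HMI9 with 10% FCS at 37 °C, 5% CO2. Most compounds tested at 50, 10 and 1; some at 100, 20 and 2. Growth measured by resazurin fluorescence at 530 nm. Percent inhibition calculated against untreated wells.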
# [2] = test system: Trypanosoma brucei gambiense; assay: Anti-trypanosomal activity against Trypanosoma brucei gambiense Feo bloodstream forms assessed as inhibition of parasite growth rate at 50 ug/mL after 72 hrs by resazurin assay; type: functional; conditions: read-out: GI; summary of the method: as §1
# [3] = test system: Trypanosoma brucei gambiense; assay: Anti-trypanosomal activity against Trypanosoma brucei gambiense Feo bloodstream forms assessed as inhibition of parasite growth rate at 1 ug/mL after 72 hrs by resazurin assay; type: functional; conditions: read-out: GI; summary of the method: as §1
# [4] = Cytotoxicity against rat L6 cells after 5 days by resazurin assay; type: cell-based
# Summary of the method: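 Rat myoblast L-6 cells in RPMI with 25 mM HEPES pH 7.3 and 10% fetal calf serum, 37 °C, 5% CO2. Compounds from DMSO stocks, final DMSO below 1%. Controls received DMSO only. Viability by resazurin conversion, fluorescence at 530 nm excitation and 590 nm emission after a further 4 h. CC50 is the mean ± SD of three independent experiments.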
# [5] = test system: Trypanosoma brucei gambiense; assay: Anti-trypanosomal activity against Trypanosoma brucei gambiense Feo bloodstream forms assessed as inhibition of parasite growth rate after 72 hrs by resazurin assay; type: functional, organism-based
# Summary of the method: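 Bloodstream-form Feo parasites in HMI9 with 10% FCS, 37 °C, 5% CO2. Log-phase cells harvested at 3000 × g and used at once. 10⁴ cells per well, with or without inhibitor (stocks in DMSO). Resazurin added and fluorescence read at 530 nm. Inhibition taken against drug-free wells. IC50 from dose–response curves ranging down to 10 ng/ml. Mean ± SD of three independent experiments.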
# [6] = Selectivity index, ratio of CC50 for rat L6 cells to IC50 for Trypanosoma brucei gambiense Feo; type: functional
# Summary of the method: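 Computed as CC50 (L-6 cells, resazurin) divided by IC50 (T. b. gambiense Feo bloodstream forms, resazurin). Both values are means of three independent experiments.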
# [7] = test system: Trypanosoma brucei gambiense; assay: Potency index, ratio of IC50 for nifurtimox to IC50 for test compound against Trypanosoma brucei gambiense Feo bloodstream forms assessed as inhibition of parasite growth rate after 72 hrs by resazurin assay; type: functional
# [8] = test system: Trypanosoma brucei rhodesiense; assay: Anti-trypanosomal activity against Trypanosoma brucei rhodesiense; type: functional, organism-based
# [9] = test system: Trypanosoma brucei brucei; assay: Anti-trypanosomal activity against Trypanosoma brucei brucei; type: functional, organism-based
# [10] = test system: Trypanosoma cruzi; assay: Anti-trypanosomal activity against Trypanosoma cruzi Y; type: functional, organism-based
# [11] = test system: Trypanosoma brucei gambiense; assay: Anti-trypanosomal activity against Trypanosoma brucei gambiense Feo bloodstream forms assessed as inhibition of parasite growth rate at 20 ug/mL after 72 hrs by resazurin assay; type: functional; conditions: read-out: GI; summary of the method: as §1
# [12] = test system: Trypanosoma brucei gambiense; assay: Anti-trypanosomal activity against Trypanosoma brucei gambiense Feo bloodstream forms assessed as inhibition of parasite growth rate at 100 ug/mL after 72 hrs by resazurin assay; type: functional; conditions: read-out: GI; summary of the method: as §1
# [13] = test system: Trypanosoma brucei gambiense; assay: Anti-trypanosomal activity against Trypanosoma brucei gambiense Feo bloodstream forms assessed as inhibition of parasite growth rate at 2 ug/mL after 72 hrs by resazurin assay; type: functional; conditions: read-out: GI; summary of the method: as §1
Structure (SMILES),inhibition of growth at 10 µg/mL [1] [%],inhibition of growth at 50 µg/mL [2] [%],inhibition of growth at 1 µg/mL [3] [%],IC50 [5] [µM],further results
COc1ccc(C2=NN(/C=C3\SC(=S)N(c4ccc(C)cc4)C3=O)C(c3ccc(OC)cc3)C2)cc1 (configuration not stated),55.5,23.1,44.5,–,–
COc1ccc(C2CC(c3ccc4ccccc4c3)=NN2/C=C2\SC(=S)N(C)C2=O)cc1 (configuration not stated),97.2,97.1,97.2,0.6,CC50 at 120 h [4]: 175 µM; Ratio CC50/IC50 [6]: 292; Ratio IC50 [7]: 6
CC1=NN(C2=NC(=O)CS2)C(c2ccccc2)C1 (configuration not stated),–,–,–,–,IC50 [8]: 12 µg/mL
Cc1ccc(N2C(=O)/C(=C/N3N=C(c4ccc5ccccc5c4)CC3c3ccc(Cl)cc3)SC2=S)cc1 (configuration not stated),59.4,41.7,27.6,21.7,–
COc1ccc(C2CC(c3ccccc3)=NN2C2=NC(=O)S/C2=C\c2ccc([N+](=O)[O-])cc2)cc1 (configuration not stated),–,–,–,–,IC50 [9]: 3.01 µg/mL
O=C1/C(=C/N2N=C(c3ccc4ccccc4c3)CC2c2ccc(Cl)cc2)SC(=S)N1Cc1ccco1 (configuration not stated),45.3,59.6,29,–,–
CC1CS(=O)(=O)CCN1/N=C/c1ccc([N+](=O)[O-])o1 (configuration not stated) [NIFURTIMOX],–,–,–,4.4,CC50 at 120 h [4]: 78.2 µM; Ratio CC50/IC50 [6]: 17.8
CN(C)c1ccc(C2CC(c3ccccc3)=NN2/C=C2\SC(=S)NC2=O)cc1 (configuration not stated),76.2,74,30.2,10.5,–
CCC1SC(N/N=C/CSc2ccccc2)=NC1=O (configuration not stated),–,–,–,–,IC50 [10]: 0.3 µM
COc1ccc(C2CC(c3ccccc3)=NN2/C=C2\SC(=S)NC2=O)cc1 (configuration not stated),92.3,91.5,21.9,14.7,–
COc1ccc(C2CC(c3ccccc3)=NN2/C=C2\SC(=S)N(c3cccc(OC(C)=O)c3)C2=O)cc1 (configuration not stated),97.5,97.2,79.3,10.8,–
COc1ccc(C2CC(c3ccc4ccccc4c3)=NN2/C=C2\SC(=O)NC2=S)cc1 (configuration not stated),74.7,87.2,19.7,18.6,–
COc1ccc(C2=NN(/C=C3\SC(=S)N(c4ccc(C)cc4)C3=O)C(c3ccc(Cl)cc3)C2)cc1 (configuration not stated),70.4,40.2,62.8,2.5,–
CC(=O)Oc1cccc(N2C(=O)/C(=C/N3N=C(c4ccccc4)CC3c3ccc(N(C)C)cc3)SC2=S)c1 (configuration not stated),84.9,81.6,53.1,1.2,CC50 at 120 h [4]: > 184 µM; Ratio CC50/IC50 [6]: >153.6
O=C1NC(=S)S/C1=C\N1N=C(c2ccc3ccccc3c2)CC1c1ccc(F)cc1 (configuration not stated),85,85.4,19.9,13.2,–
CN1C(=O)/C(=C/N2N=C(c3ccc4ccccc4c3)CC2c2ccc(Cl)cc2)SC1=S (configuration not stated),97.2,97,97.1,> 1,CC50 at 120 h [4]: 154 µM

Structure (SMILES),inhibition of growth at 10 µg/mL [1] [%],inhibition of growth at 50 µg/mL [2] [%],inhibition of growth at 1 µg/mL [3] [%],IC50 [5] [µM],further results
COc1ccc(C2CC(c3ccccc3)=NN2/C=C2\SC(=S)N(c3ccc(C)cc3)C2=O)cc1 (configuration not stated),69.2,17.8,52.5,1.5,–
COc1ccc(C2=NN(/C=C3\SC(=S)N(Cc4ccco4)C3=O)C(c3ccc(OC)cc3)C2)cc1 (configuration not stated),48.2,12.8,38.7,> 98.9,–
O=C1NC(=S)/C(=C/N2N=C(c3ccccc3)CC2c2ccccc2O)S1 (configuration not stated),93.3,85.8,61,3.5,–
COc1ccc(C2=NN(/C=C3\SC(=S)N(c4cccc(OC(C)=O)c4)C3=O)C(c3ccccc3O)C2)cc1 (configuration not stated),91.7,89.5,90.1,0.7,CC50 at 120 h [4]: 40 µM; Ratio CC50/IC50 [6]: 57.1; Ratio IC50 [7]: 6
CC(=O)Oc1cccc(N2C(=O)/C(=C/N3N=C(c4ccc5ccccc5c4)CC3c3ccc(Cl)cc3)SC2=S)c1 (configuration not stated),89.9,90.6,66.7,16.5,–
CC(=O)Oc1cccc(N2C(=O)/C(=C/N3N=C(c4ccccc4)CC3c3ccccc3O)SC2=S)c1 (configuration not stated),93.8,90.9,83.1,1.1,CC50 at 120 h [4]: 13.6 µM; Ratio CC50/IC50 [6]: 12.4
COc1ccc(C2CC(c3ccccc3)=NN2C(=O)CN/C=C2\SC(=S)N(C)C2=O)cc1 (configuration not stated),96.5,96.1,62.3,4.6,–
COc1ccc(C2CC(c3ccc4ccccc4c3)=NN2/C=C2\SC(=S)N(c3cccc(OC(C)=O)c3)C2=O)cc1 (configuration not stated),95.8,94.7,87.6,1.2,CC50 at 120 h [4]: > 172 µM; Ratio CC50/IC50 [6]: >143.8
CN1C(=O)/C(=C/N2N=C(c3ccccc3)CC2c2ccc(Cl)cc2)SC1=S (configuration not stated),–,–,–,–,inhibition of growth at 20 µg/mL [11]: 42%; inhibition of growth at 100 µg/mL [12]: 56%; inhibition of growth at 2 µg/mL [13]: 8.2%
CN1C(=O)/C(=C/NCC(=O)N2N=C(c3ccc4ccccc4c3)CC2c2ccc(F)cc2)SC1=S (configuration not stated),94.8,95.6,46.6,1.5,–
Cc1ccc(N2C(=O)/C(=C/N3N=C(c4ccccc4)CC3c3ccc(N(C)C)cc3)SC2=S)cc1 (configuration not stated),51.9,5.8,39.8,> 20.1,–
CC(=O)Oc1cccc(N2C(=O)/C(=C/N3N=C(c4ccccc4)CC3c3ccc(Cl)cc3)SC2=S)c1 (configuration not stated),91.4,90.3,42.1,1.9,–
CN1C(=O)/C(=C/NCC(=O)N2N=C(c3ccc4ccccc4c3)CC2c2ccc(Cl)cc2)SC1=S (configuration not stated),86.9,93.5,52,2.1,–
COc1ccc(C2CC(c3ccccc3)=NN2/C=C2\SC(=S)N(Cc3ccco3)C2=O)cc1 (configuration not stated),67.3,46.6,37.9,–,–
COc1ccc(C2CC(c3ccc4ccccc4c3)=NN2/C=C2\SC(=S)N(Cc3ccco3)C2=O)cc1 (configuration not stated),32.1,54.6,19.4,–,–

# Reference: ChEMBL document CHEMBL3351384, “Synthesis of pyrazoline-thiazolidinone hybrids with trypanocidal activity” (Eur J Med Chem, 2014)
